Results taken from article PMC3119342 (Chemistry & biology, 2011).
“Also recorded” adds a separate entry of the source.

Assays:
[1] = system: MAGE lipids; test: Lipid measurements; assay type: cell-based, human; details: for MAGE lipids: prostate cancer cells (Figure S4); for MAGE lipid levels: 1 μM, 48 hr
[2] = system: PC3 cells; test: Invasion assay; assay type: cell-based, human; details: prostate cancer (PC3) cells; JW480 1 μM, 48 h in situ
[3] = system: PC3 cells; test: Serum-free cell survival assay; assay type: cell-based, human; details: prostate cancer (PC3) cells; JW480 1 μM, 48 h in situ
[4] = target: T1, mouse brain KIAA1363 (Mus musculus, UniProt Q8BLF1); test: Gel-based competitive ABPP; assay type: biochemical; details: read-out: IC50 for KIAA1363, mouse brain proteome
T1 sequence (Q8BLF1 1-408): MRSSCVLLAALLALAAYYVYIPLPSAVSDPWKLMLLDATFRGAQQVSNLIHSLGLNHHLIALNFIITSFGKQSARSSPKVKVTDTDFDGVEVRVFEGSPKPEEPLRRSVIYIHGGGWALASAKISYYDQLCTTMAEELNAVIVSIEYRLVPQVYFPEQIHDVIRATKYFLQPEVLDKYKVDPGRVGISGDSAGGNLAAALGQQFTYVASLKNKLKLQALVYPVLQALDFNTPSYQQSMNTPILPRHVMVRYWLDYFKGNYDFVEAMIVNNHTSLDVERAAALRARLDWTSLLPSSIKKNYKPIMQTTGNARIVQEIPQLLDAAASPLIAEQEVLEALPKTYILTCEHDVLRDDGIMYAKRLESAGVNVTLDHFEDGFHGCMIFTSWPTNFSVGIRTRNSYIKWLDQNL

[5] = target: T2, HSL (Mus musculus, UniProt P54310); test: Competitive ABPP in rosiglitazone-differentiated 3T3-10T1/2 adipocyte proteome; assay type: biochemical
T2 sequence (P54310 1-759): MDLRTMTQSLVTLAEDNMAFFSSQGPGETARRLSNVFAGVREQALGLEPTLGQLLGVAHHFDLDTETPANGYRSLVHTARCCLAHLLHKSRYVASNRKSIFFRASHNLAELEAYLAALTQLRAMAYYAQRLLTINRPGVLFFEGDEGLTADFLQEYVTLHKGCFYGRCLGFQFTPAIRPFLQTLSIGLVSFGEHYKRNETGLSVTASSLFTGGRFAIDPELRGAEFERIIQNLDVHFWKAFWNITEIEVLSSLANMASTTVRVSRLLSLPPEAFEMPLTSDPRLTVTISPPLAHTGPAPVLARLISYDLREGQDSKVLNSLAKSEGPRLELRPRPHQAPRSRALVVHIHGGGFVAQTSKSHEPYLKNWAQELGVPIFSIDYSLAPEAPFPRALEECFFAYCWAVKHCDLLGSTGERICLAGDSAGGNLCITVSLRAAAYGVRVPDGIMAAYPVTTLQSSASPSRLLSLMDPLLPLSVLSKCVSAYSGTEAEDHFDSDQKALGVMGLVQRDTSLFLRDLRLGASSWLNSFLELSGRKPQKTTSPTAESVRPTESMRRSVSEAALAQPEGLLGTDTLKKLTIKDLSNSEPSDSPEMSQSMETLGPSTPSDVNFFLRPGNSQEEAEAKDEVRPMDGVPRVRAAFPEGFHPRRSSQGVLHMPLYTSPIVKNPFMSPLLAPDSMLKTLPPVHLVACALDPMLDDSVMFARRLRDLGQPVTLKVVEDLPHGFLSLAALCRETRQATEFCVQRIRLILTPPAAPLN

[6] = target: T3, FAAH (Mus musculus, UniProt O08914); test: Competitive ABPP of FAAH in mouse brain proteome; assay type: biochemical; details: gel-based competitive ABPP of a mouse brain proteome
T3 sequence (O08914 1-579): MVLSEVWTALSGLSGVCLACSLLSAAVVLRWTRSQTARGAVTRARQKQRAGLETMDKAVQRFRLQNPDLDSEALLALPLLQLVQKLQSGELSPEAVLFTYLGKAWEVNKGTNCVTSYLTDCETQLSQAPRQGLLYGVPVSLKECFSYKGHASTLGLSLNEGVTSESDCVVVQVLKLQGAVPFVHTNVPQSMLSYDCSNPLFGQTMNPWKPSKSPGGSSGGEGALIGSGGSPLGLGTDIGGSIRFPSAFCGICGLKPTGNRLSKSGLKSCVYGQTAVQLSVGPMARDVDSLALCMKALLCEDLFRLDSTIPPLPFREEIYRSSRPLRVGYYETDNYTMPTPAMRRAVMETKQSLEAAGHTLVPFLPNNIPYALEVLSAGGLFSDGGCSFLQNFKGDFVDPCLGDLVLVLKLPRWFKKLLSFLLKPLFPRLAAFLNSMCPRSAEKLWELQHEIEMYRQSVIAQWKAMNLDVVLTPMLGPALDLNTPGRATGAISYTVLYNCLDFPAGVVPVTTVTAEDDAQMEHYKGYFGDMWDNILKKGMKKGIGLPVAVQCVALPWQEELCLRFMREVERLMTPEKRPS

[7] = system: PC3 cells; test: Cell migration assay; assay type: cell-based, human; details: prostate cancer (PC3) cells; JW480 1 μM, 48 h in situ
[8] = target: AChE (Mus musculus, UniProt P21836); details: mouse brain proteome; for IC50: read-out: IC50 for AChE, substrate acetylthiocholine
Sequence of AChE (P21836 32-614): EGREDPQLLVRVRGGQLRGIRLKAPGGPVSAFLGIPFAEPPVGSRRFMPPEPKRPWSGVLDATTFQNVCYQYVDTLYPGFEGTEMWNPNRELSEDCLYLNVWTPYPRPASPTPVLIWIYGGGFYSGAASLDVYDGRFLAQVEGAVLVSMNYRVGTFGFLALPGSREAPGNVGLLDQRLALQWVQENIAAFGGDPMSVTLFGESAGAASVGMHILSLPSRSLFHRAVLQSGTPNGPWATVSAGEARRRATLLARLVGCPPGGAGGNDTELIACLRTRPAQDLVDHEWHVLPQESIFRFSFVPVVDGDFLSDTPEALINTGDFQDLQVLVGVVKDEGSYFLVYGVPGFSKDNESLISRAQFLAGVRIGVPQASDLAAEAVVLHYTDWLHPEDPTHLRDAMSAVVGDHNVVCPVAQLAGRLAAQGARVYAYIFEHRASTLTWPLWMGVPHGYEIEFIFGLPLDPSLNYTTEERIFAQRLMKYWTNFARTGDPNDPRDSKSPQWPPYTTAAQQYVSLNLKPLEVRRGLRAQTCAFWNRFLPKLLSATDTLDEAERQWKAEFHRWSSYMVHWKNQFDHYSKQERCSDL

[9] = target: T4, KIAA1363 (Homo sapiens, UniProt Q6PIU2); test: Gel-based competitive ABPP in PC3 cell proteomes; assay type: biochemical; details: read-out: IC50 for human KIAA1363, in vitro treatment
T4 sequence (Q6PIU2 1-408): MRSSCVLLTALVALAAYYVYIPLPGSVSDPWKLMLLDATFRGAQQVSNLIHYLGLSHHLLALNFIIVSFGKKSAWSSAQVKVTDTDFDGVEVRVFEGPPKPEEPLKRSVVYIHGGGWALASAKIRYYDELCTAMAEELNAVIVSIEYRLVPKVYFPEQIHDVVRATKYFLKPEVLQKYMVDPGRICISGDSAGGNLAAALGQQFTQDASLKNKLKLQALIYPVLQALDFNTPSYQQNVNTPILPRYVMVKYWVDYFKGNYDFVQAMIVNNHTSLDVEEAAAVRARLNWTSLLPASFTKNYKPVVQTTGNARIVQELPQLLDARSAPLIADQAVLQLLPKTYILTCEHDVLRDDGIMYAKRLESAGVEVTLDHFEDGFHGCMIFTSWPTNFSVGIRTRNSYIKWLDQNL

[10] = target: T4, KIAA1363; test: Gel-based competitive ABPP in living PC3 cells; assay type: cell-based; details: for IC50: read-out: IC50 for KIAA1363
[11] = system: other mouse brain serine hydrolases; test: Gel-based competitive ABPP, other serine hydrolases of mouse brain proteome; assay type: biochemical
[12] = system: serine hydrolase activities detected in PC3 cells; test: Competitive ABPP-MudPIT of PC3 cells treated in situ; assay type: cell-based, human; details: 1 μM in situ, ~30 serine hydrolase activities
[13] = target: T5, brain KIAA1363 (Mus musculus, UniProt Q8BLF1); test: Competitive ABPP of brain proteomes from inhibitor-treated mice; assay type: in vivo; details: for inhibition of brain KIAA1363: 4 hr
T5 sequence (Q8BLF1 1-408): T1 sequence (Q8BLF1 1-408)

[14] = target: T6, KIAA1363 (2-acetyl MAGE hydrolase activity) (Homo sapiens, UniProt Q6PIU2); test: 2-Acetyl MAGE hydrolytic activity assay in prostate cancer cells; assay type: cell-based; details: 1 μM, 48 h
T6 sequence (Q6PIU2 1-408): T4 sequence (Q6PIU2 1-408)

[15] = system: LNCaP cells; test: Cell survival assay in LNCaP cells; assay type: cell-based, human; details: which express low levels of KIAA1363
[16] = system: PC3 tumor xenograft; test: PC3 tumor xenograft growth in SCID mice; assay type: in vivo, mouse; details: 80 mg/kg, oral gavage, one dose per day, versus vehicle
Procedure, shortened: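 PC3 cells were washed, trypsinised, resuspended serum-free at 2.0 × 10^4 cells/μL, and 100 μL was injected into the flank of C.B17 SCID mice. Dosing was once daily by oral gavage in PEG300 (4 μL/g) or vehicle, starting immediately after injection. Tumours were measured with calipers every 3 days and excised 4 hr after the final dose on day 33 for ABPP.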

[17] = target: serine hydrolase activities detected in the brain proteome (Mus musculus, UniProt P21836); details: brain proteome of treated mice (Figure 4C)
Sequence of serine hydrolase activities detected in the brain proteome (P21836 32-614): as the sequence (P21836 32-614) above

Compound	MAGE lipids [1]	invasion [2]	survival in serum-free media [3]	IC50 [4] [nM]	cross-reactivity with HSL [5]	selectivity for KIAA1363 compared to FAAH [6]	migration [7]	cross-reactivity with AChE [8]	IC50 [8] [nM]	also measured
CCCCOC[C@H]1CCCC[C@H]1COCCNC(=O)Oc1ccccc1F [AS115, reference compound]	reductions	also observed	also observed	–	–	–	–	–	–	–
COc1ccc(CNC(=O)Oc2cccc3c2OC(C)(C)C3)cc1 [JW148]	reductions	also observed	also observed	~200	cross-reactivity	good selectivity	also observed	cross-reactivity	1000	–
CC(C)c1ccccc1OC(=O)NCCc1ccc2ccccc2c1 [JW480]	–	reductions; also recorded: reduced	reductions; also recorded: reduced	–	negligible cross-reactivity	–	reductions; also recorded: reduced	negligible cross-reactivity	> 100000	IC50 [9]: 12 nM; time in situ inhibition of KIAA1363 was maintained ([10]; 1 μM, in situ): at least 48 hr; IC50 ([10]; PC3 cells, in situ): 6 nM; IC50 ([10]; living PC3 cells, in situ treatment, presence or absence of 10% fetal calf serum): 6 to 12 nM; cross-reactivity with other mouse brain serine hydrolases [11]: negligible cross-reactivity; off-target activity across serine hydrolases by ABPP-MudPIT [12]: no off-target activity; also recorded: only KIAA1363 was inhibited; time of full inhibition of KIAA1363 in mice ([13]; following a single administration, orally active): at least 24 hrs; inhibition of brain KIAA1363 ([13]; mice, 5 mg/kg i.p.): complete inhibition; inhibition of brain KIAA1363 ([13]; mice, 20 mg/kg oral): complete inhibition; time inhibition of KIAA1363 was maintained in vivo ([13]; mice, single administration, 20 mg/kg, oral): up to 24 hr; 2-acetyl MAGE hydrolase activity ([14]; DU145 cells): completely blocked; also recorded: ablates; 2-acetyl MAGE hydrolase activity ([14]; PC3 cells): completely blocked; also recorded: ablates; MAGE lipid levels ([1]; DU145 cells): significant reductions; also recorded: significantly reduces; MAGE lipid levels ([1]; PC3 cells): significant reductions; also recorded: significantly reduces; survival in LNCaP cells [15]: did not affect; PC3 tumor growth [16]: significantly impaired; also recorded: significantly reduces; cross-reactivity with AChE by competitive ABPP-MudPIT [17]: negligible cross-reactivity
CC1(C)Cc2cccc(OC(=O)NCc3ccc(F)cc3)c2O1 [WWL38]	–	–	–	~200	cross-reactivity	good selectivity	–	cross-reactivity	–	–
